Source: ChEMBL document CHEMBL1136734, “Discovery of tyrosine-based potent and selective melanocortin-1 receptor small-molecule agonists with anti-inflammatory properties” (J Med Chem, 2003)
Active and inactive are the calls of the source. The rule behind the calls is not given here.

What was measured:
Melanocortin receptor 5 [1] = molecular target: T1, Melanocortin receptor 5 (Homo sapiens, UniProt P33032); test: In vitro effective concentration towards human Melanocortin 5 receptor (MC5R) was determined by a SPA-based cAMP assay in melanoma cells; format: cell-based
Melanocortin receptor 4 [2] = molecular target: T2, Melanocortin receptor 4 (Homo sapiens, UniProt P32245); test: In vitro effective concentration towards human Melanocortin 4 receptor (MC4R) was determined by a SPA-based cAMP assay in melanoma cells; format: cell-based
Melanocortin receptor 3 [3] = molecular target: T3, Melanocortin receptor 3 (Homo sapiens, UniProt P41968); test: In vitro effective concentration towards human Melanocortin 3 receptor (MC3R) was determined by a SPA-based cAMP assay in melanoma cells; format: cell-based
[4] = molecular target: T4, Melanocyte-stimulating hormone receptor (Homo sapiens, UniProt Q01726); test: In vitro effective concentration towards human Melanocortin 1 receptor (MC1R) in SPA-based cAMP assay in melanoma cells; format: cell-based
Target sequence in this assay (Q01726 whole entry): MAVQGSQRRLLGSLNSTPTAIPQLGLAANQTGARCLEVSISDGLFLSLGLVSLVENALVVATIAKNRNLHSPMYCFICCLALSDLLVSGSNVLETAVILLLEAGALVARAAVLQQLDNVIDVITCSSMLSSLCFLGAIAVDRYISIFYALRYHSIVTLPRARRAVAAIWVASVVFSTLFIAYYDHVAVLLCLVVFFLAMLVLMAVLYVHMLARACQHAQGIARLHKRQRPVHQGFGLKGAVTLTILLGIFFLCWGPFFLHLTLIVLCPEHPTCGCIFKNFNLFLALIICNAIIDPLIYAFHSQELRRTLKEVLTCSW

[5] = molecular target: T4, Melanocyte-stimulating hormone receptor; test: In vitro inhibitory concentration against human Melanocortin 1 receptor (MC1R)
Target sequence in this assay (Q01726 whole entry): as above

[6] = molecular target: T4, Melanocyte-stimulating hormone receptor; test: In vitro intrinsic activity against human Melanocortin 1 receptor (MC1R)
Target sequence in this assay (Q01726 whole entry, looked up): as the sequence (Q01726 whole entry) above

[7] = MRT value was determined by intravenous administration of 6.8 umol/kg dose in mice; format: ADME, organism-based; conditions: mouse, in vivo
Summary of the method: (§1)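 Balb/c mice (n = 3) given a single intravenous dose of 6.8 μmol/kg in 50:50 PEG400–water, with plasma pharmacokinetic parameters derived from the concentration–time profile.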

[8] = Cmax value was evaluated in mice by intravenous administration of 6.8 umol/kg dose; format: ADME, organism-based; design: dose 6.8 umol/kg, route intravenous; conditions: mouse, in vivo; summary of the method: as §1
[9] = Half life by intravenous administration of 6.8 umol/kg dose in mice; format: ADME, organism-based; conditions: mouse, in vivo; summary of the method: as §1
[10] = Vss value was determined by intravenous administration of 6.8 umol/kg dose in mice; format: ADME, organism-based; conditions: mouse, in vivo, read-out: Vss; summary of the method: as §1
[11] = Cl value was determined by intravenous administration of 6.8 umol/kg dose in mice; format: ADME, organism-based; conditions: mouse, in vivo; summary of the method: as §1
Melanocortin receptor 5 [12] = molecular target: T1, Melanocortin receptor 5; test: In vitro intrinsic activity against human Melanocortin 5 receptor (MC5R)
Summary of the method: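 A SPA-based cAMP assay was run in CHO cells overexpressing human MC-5R. EC50 and intrinsic activity (%) are given ± SEM.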

Melanocortin receptor 4 [13] = molecular target: T2, Melanocortin receptor 4; test: In vitro intrinsic activity against human Melanocortin 4 receptor (MC4R)
Melanocortin receptor 3 [14] = molecular target: T3, Melanocortin receptor 3; test: In vitro intrinsic activity against human Melanocortin 3 receptor (MC3R)
Melanocortin receptor 3 [15] = molecular target: T3, Melanocortin receptor 3; test: In vitro inhibitory concentration against human Melanocortin 3 receptor (MC3R)
Melanocortin receptor 3 [16] = molecular target: T3, Melanocortin receptor 3; test: In vitro effective concentration towards human Melanocortin-3 receptor (MC3R) was determined by a SPA-based cAMP assay in melanoma cells; format: cell-based

T1 sequence (P33032 whole entry): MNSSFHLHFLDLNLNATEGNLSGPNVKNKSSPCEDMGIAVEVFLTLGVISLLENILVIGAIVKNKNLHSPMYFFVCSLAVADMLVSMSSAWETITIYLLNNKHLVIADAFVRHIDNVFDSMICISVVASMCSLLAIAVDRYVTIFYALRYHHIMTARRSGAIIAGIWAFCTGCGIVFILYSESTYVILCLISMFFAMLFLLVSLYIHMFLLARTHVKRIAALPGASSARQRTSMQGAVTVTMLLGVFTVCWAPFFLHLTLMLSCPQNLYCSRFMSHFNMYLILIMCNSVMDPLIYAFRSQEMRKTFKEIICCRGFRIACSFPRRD
T2 sequence (P32245 whole entry): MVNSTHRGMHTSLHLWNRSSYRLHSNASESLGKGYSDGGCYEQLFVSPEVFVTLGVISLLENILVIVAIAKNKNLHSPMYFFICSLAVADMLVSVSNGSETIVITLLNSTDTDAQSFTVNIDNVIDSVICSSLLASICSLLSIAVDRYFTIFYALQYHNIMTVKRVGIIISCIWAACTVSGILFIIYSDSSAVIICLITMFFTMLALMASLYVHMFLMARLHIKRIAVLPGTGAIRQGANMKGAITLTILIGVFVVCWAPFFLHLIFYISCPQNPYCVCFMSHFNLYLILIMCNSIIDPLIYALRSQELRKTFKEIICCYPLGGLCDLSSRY
T3 sequence (P41968 whole entry): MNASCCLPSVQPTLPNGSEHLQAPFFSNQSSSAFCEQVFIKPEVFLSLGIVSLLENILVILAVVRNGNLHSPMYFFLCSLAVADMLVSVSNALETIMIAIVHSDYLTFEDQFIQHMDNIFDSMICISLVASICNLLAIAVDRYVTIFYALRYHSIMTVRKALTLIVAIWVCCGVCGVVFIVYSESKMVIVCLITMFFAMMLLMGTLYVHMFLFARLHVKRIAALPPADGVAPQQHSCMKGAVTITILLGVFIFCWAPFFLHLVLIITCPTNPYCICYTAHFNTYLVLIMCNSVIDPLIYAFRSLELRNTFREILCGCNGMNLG

CCCC(=O)C1(c2ccccc2)CCN(C(=O)[C@@H](Cc2ccc(OC)cc2)NC(=O)[C@H](N)Cc2cnc[nH]2)CC1
EC50 (Melanocortin receptor 5 [1]): 10 µM
EC50 (Melanocortin receptor 4 [2]): 0.63 µM
EC50 (Melanocortin receptor 3 [3]): 1.7 µM
EC50 [4]: 0.0015 µM
IC50 [5]: 0.032 µM

CCCC(=O)C1(c2ccccc2)CCN(C(=O)[C@@H](Cc2ccc(OC)cc2)NC(=O)[C@H](N)Cc2cncn2C)CC1
EC50 [4]: 0.51 µM
IC50 [5]: 1.5 µM
Intrinsic activity [6]: 34%

CCCC(=O)C1(c2ccccc2)CCN(C(=O)[C@@H](Cc2ccc(OC)cc2)NC(=O)[C@@H](N)Cc2cncn2C)CC1
MRT [7]: 1.2 h
Cmax [8]: 2200 nM
half-life [9]: 1.5 h
Vd [10]: 8.2 L/kg
clearance [11]: 110 mL/min/kg
Intrinsic activity (Melanocortin receptor 5 [12]): 15%
EC50 (Melanocortin receptor 5 [1]): 4.4 µM
Intrinsic activity (Melanocortin receptor 4 [13]): 39%
EC50 (Melanocortin receptor 4 [2]): 2.6 µM
EC50 [4]: 0.028 µM
IC50 [5]: 0.12 µM
Intrinsic activity [6]: 92%
Intrinsic activity (Melanocortin receptor 3 [14]): 2.1%
NA (Melanocortin receptor 3 [15]): inactive

CCCC(=O)C1(c2ccccc2)CCN(C(=O)[C@@H](Cc2ccc(OC)cc2)NC(=O)[C@@H](N)Cc2c[nH]cn2)CC1
Intrinsic activity [6]: 67%

CCCC(=O)C1(c2ccccc2)CCN(C(=O)[C@@H](Cc2ccc(OC)cc2)NC(=O)[C@@H](Cc2cnc[nH]2)NC(=O)c2ccccc2)CC1
EC50 (Melanocortin receptor 5 [1]): 2.1 µM
EC50 (Melanocortin receptor 4 [2]): 0.0029 µM
EC50 (Melanocortin receptor 3 [3]): 0.25 µM
EC50 [4]: 0.00019 µM
IC50 [5]: 0.0031 µM

CCCC(=O)C1(c2ccccc2)CCN(C(=O)[C@@H](Cc2ccc(OC)cc2)NC(=O)[C@@H](N)Cc2cnc[nH]2)CC1
EC50 [4]: 0.4 µM
IC50 [5]: 1.3 µM

CCCC(=O)C1(c2ccccc2)CCN(C(=O)[C@@H](Cc2ccc(OC)cc2)NC(=O)[C@@H](Cc2c[nH]cn2)NC(=O)c2ccccc2)CC1
Intrinsic activity (Melanocortin receptor 5 [12]): 65%
Intrinsic activity (Melanocortin receptor 4 [13]): 95%
Intrinsic activity [6]: 98%
Intrinsic activity (Melanocortin receptor 3 [14]): 100%

CCCC(=O)C1(c2ccccc2)CCN(C(=O)[C@@H](Cc2ccc(OC)cc2)NC(=O)[C@@H](Cc2c[nH]cn2)NC(C)=O)CC1
Intrinsic activity (Melanocortin receptor 5 [12]): 90%
EC50 (Melanocortin receptor 5 [1]): 3.9 µM
Intrinsic activity (Melanocortin receptor 4 [13]): 96%
EC50 (Melanocortin receptor 4 [2]): 0.023 µM
EC50 (Melanocortin receptor 3 [3]): 2.2 µM
EC50 [4]: 0.00035 µM
IC50 [5]: 0.0051 µM
Intrinsic activity [6]: 96%
Intrinsic activity (Melanocortin receptor 3 [14]): 90%

CCCC(=O)C1(c2ccccc2)CCN(C(=O)[C@@H](Cc2ccc(OC)cc2)NC(=O)CCc2c[nH]cn2)CC1
Intrinsic activity (Melanocortin receptor 5 [12]): 32%
Intrinsic activity (Melanocortin receptor 4 [13]): 92%
Intrinsic activity [6]: 97%
Intrinsic activity (Melanocortin receptor 3 [14]): 85%

CCCC(=O)C1(c2ccccc2)CCN(C(=O)[C@@H](Cc2ccc(OC)cc2)NC(=O)[C@H](N)Cc2c[nH]cn2)CC1
Intrinsic activity (Melanocortin receptor 5 [12]): 40%
Intrinsic activity (Melanocortin receptor 4 [13]): 103%
Intrinsic activity [6]: 93%
Intrinsic activity (Melanocortin receptor 3 [14]): 98%

CCCC(=O)C1(c2ccccc2)CCN(C(=O)[C@@H](Cc2ccc(OC)cc2)NC(=O)CCc2cnc[nH]2)CC1
EC50 (Melanocortin receptor 5 [1]): 9.4 µM
EC50 (Melanocortin receptor 4 [2]): 0.84 µM
EC50 (Melanocortin receptor 3 [3]): 7 µM
EC50 [4]: 0.0025 µM
IC50 [5]: 0.018 µM

COc1ccc(C[C@@H](NC(=O)[C@H]2Cc3ccccc3CN2)C(=O)N2CCC3(CC2)CN(S(C)(=O)=O)c2ccccc23)cc1
Intrinsic activity (Melanocortin receptor 4 [13]): 95%
EC50 (Melanocortin receptor 4 [2]): 0.04 µM
EC50 [4]: 0.22 µM
Intrinsic activity [6]: 80%

CCCC(=O)C1(c2ccccc2)CCN(C(=O)[C@@H](Cc2ccc(OC)cc2)NC(=O)[C@H](O)Cc2c[nH]cn2)CC1
Intrinsic activity (Melanocortin receptor 5 [12]): 20%
Intrinsic activity (Melanocortin receptor 4 [13]): 95%
Intrinsic activity [6]: 90%
Intrinsic activity (Melanocortin receptor 3 [14]): 85%

CCCC(=O)C1(c2ccccc2)CCN(C(=O)[C@@H](Cc2ccc(OC)cc2)NC(=O)[C@H](O)Cc2cnc[nH]2)CC1
EC50 (Melanocortin receptor 5 [1]): 2.7 µM
EC50 (Melanocortin receptor 4 [2]): 0.077 µM
EC50 (Melanocortin receptor 3 [16]): 3.9 µM
EC50 [4]: 0.0038 µM
IC50 [5]: 0.0055 µM
